Columns and labels:
[1] = system: MOLM13 cells; experiment: RNA-seq with differential expression, KEGG enrichment and GSEA in MOLM13 cells; assay type: cell-based, human; conditions: 200 nM, 24 h, fold change ≥2 and adjusted p-value ≤0.05
[2] = system: MOLM13 cells; experiment: Cell viability / antiproliferation assay in MOLM13 cells; assay type: cell-based, human; conditions: 72-h viability, CRBN WT and CRBN-null HEK293T and MOLM13 cells, 10 μM and 1 μM
Outline: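 Screening ran as a 72-h viability assay in CRBN wild-type and CRBN-null (knockout) HEK293T and MOLM13 cells. Lenalidomide and CC-885 served as controls. MOLM13 CRBN WT and KO cells were tested in biological triplicates, and the assay was repeated in three separate experiments.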

SMILES	number of differentially expressed genes (DEGs) [1]	activity in CRBN-dependent proliferation screen [2]
CN1CCc2[nH]c(-c3ccnc(NC(=O)[C@@H](CC(F)F)c4ccc(F)cc4)c3)c(Nc3ccccc3)c2C1=O [BAY-204]	5,020 genes	
Cc1ccc(NC(=O)NCc2ccc3c(c2)CN(C2CCC(=O)NC2=O)C3=O)cc1Cl (stereo not drawn) [CC-885]		nonselective profile
Nc1cccc2c1CN(C1CCC(=O)NC1=O)C2=O (stereo not drawn) [lenalidomide]		minimal activity

— paper PMC11600170 (JACS Au, 2024)
